RAM network inh: yeast RAM network inhibition; inhibition, % at 50 µM; S. cerevisiae dse1pr::URA3 reporter, 5-FOA growth OD615, 2 d; analog-sensitive cbk1-as2 kinase mutant strain; hit rate 1.8% among 190,000; AID 868;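 active means inhibition above a set limit, 3 SD over mean compound inhibition, cut at about 8.4% in these data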;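 further: 0% = DMSO-only wells with no growth and 100% = 10 µM 1-NA-PP1 full growth; inhibition rescues growth on 5-FOA so higher OD means more RAM inhibition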
WT yeast gro inh: growth inhibition of WT yeast, mitochondrial fusion screen; mitochondrial fusion phenotypic screen, WT strain; inhibition, % at 10 µM; hit rate 2.1% among 190,000; in the data active means inhibition above about 58%; tested in S. cerevisiae
Lmaj promast: reduces viability of Leishmania major promastigotes. hit rate 9% among 200,000. inhibition, % at 10 µM. resazurin fluorescence viability; in the data active means inhibition above about 50%;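 further: promastigotes grown with compound for 44 hours at 28 °C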
ABCG2 inh: inhibitors of human ABCG2 transporter, ABCB1 counter-screen; IgMXP3 cells, JC-1 efflux, flow cytometry; inhibition, % at 6.6 µM; hit rate 0.1% among 190,000;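 active means inhibition above 80%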;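 further: 0% = DMSO and 100% = nicardipine control wells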
Target sequence (Q9UNQ0 whole entry, looked up): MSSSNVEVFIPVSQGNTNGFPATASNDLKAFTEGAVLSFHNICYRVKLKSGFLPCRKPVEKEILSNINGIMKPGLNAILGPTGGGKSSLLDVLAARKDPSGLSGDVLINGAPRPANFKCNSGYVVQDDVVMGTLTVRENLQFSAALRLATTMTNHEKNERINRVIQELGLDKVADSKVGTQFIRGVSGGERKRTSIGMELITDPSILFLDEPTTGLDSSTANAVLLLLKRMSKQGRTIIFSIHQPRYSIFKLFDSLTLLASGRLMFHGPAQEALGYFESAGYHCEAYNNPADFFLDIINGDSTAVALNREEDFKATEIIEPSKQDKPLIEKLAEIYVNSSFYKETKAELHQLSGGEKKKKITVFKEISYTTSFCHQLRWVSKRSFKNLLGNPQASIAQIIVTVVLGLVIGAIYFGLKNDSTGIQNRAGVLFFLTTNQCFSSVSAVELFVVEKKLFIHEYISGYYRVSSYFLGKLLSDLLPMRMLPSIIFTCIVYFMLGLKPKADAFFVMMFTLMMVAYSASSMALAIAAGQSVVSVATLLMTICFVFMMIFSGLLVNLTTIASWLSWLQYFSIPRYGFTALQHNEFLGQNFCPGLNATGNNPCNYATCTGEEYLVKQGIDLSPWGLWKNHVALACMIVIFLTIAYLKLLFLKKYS
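Test system: ABCG2 IgMXP3 and barcoded ABCB1 CCRF-Adr cell mix; Schedule: cells with compound and JC-1, 10 min at 25 °C, rotating, no wash; Technique: flow cytometry of retained JC-1 fluorescence; Measure: % inhibition of efflux relative to nicardipine and DMSO; Controls: nicardipine high and DMSO low controls.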
ABCB1 block: blocks JC-1 efflux by human ABCB1 transporter; P08183; CCRF-Adr cells, flow cytometry; inhibition, % at 6.6 µM; hit rate 0.067% among 190,000; AID 1326; in the data active means inhibition above about 40%;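 further: 0% = vehicle and 100% = reference inhibitor; higher value means more JC-1 retained so stronger ABCB1 efflux block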
Starred values were filed as active, the others as inactive; / = not tested or not shown. Compounds with a hit are over-represented: about 12% of the library has one in this group of screens.

SMILES	RAM network inh	WT yeast gro inh	Lmaj promast	ABCG2 inh	ABCB1 block
Cc1ccc(S(=O)(=O)Nc2ccccc2-c2ccccc2NS(=O)(=O)c2ccc(C)cc2)cc1	3.6	62.1*	96.3*	-0.2	0.3
CC(C)OC(=O)C(C(=O)C(F)(F)F)c1cc(NS(=O)(=O)c2ccc3ccccc3c2)c2ccccc2c1O (centres undefined)	4.9	62.5*	15.9	-10.2	-1.0
C=CCc1ccc(OCCCCNC2CCCC2)c(OC)c1	1.4	5.3	88.8*	-0.1	0.3
Cc1cc(N/N=C(/CCC(=O)O)C(=O)O)nc2ccccc12	0.5	4.4	-12.0	1.3	0.2
Cc1onc(-c2ccccc2Cl)c1C(=O)OCC(=O)Nc1cccc(S(=O)(=O)N2CCOCC2)c1	4.9	5.6	63.8*	19.5	1.9
S=c1[nH]nc(COc2ccccc2)n1/N=C/C(Cl)=C/c1ccccc1	4.5	73.2*	80.6*	-0.5	-0.4
CCN(CC)S(=O)(=O)c1cccc2cc(C(=O)O)c(O)cc12	-0.2	8.8	-11.2	-0.3	0.0
CN=C1SC(CC(=O)Nc2c(C)cccc2C)C(=O)N1/N=C/c1cccs1 (centres undefined)	2.2	5.3	54.6*	4.3	0.8
CN(C[C@H](Cc1ccccc1)N(C[C@H](c1ccccc1)N(CCc1ccccc1)N=O)N=O)N=O	8.8*	15.6	18.4	1.7	3.1
CC(C)(C)C1CCc2c(sc(NC(=O)CSc3ncn[nH]3)c2C#N)C1 (centres undefined)	0.2	93.1*	3.6	-0.8	-1.3
O=C1NC(=Nc2ccccc2)c2ccc([N+](=O)[O-])cc21	1.8	8.7	66.8*	-1.5	-0.9
Cn1cc(C(=O)N/N=C/C(Br)=C\c2ccccc2)ccc1=O	1.7	12.5	80.4*	9.0	-0.5
c1cnc2ccc(C(c3nnnn3C3CCCCC3)N3CCN4CCCC4C3)cc2c1 (centres undefined)	0.4	0.0	72.3*	1.0	0.8
COc1cc(Cl)c(S(=O)(=O)NCCN2CCOCC2)cc1Cl	0.2	-2.6	-2.3	0.7	0.1
O=C(COC(=O)c1ccc(Cl)c(S(=O)(=O)NCc2ccccc2)c1)NCC1CCCO1 (centres undefined)	0.5	-6.5	0.3	1.9	0.1
C=CCN(CC=C)S(=O)(=O)c1ccc(NC(=S)NC(=O)/C=C/c2ccccc2)cc1	10.0*	7.1	-8.0	1.9	0.4
CCOC(=O)c1cc(C#N)c(SCc2cccc3ccccc23)nc1C	10.1*	-11.8	0.4	0.5	-0.8
CCC(CO)NCc1cc(OC)c(OCC(=O)NCCc2ccccc2)cc1Br (centres undefined)	-0.4	-11.2	96.6*	1.6	0.5
Cc1ccc(S(=O)(=O)N(C)c2ccc(OCC(=O)Nc3nc4ccccc4s3)cc2)cc1	1.3	12.4	98.2*	3.7	0.6
CC(C)C(NC(=O)c1ccco1)C(=O)OCC(=O)Nc1ccc(C(N)=O)cc1 (centres undefined)	1.6	-21.7	-14.1	1.2	1.0
COc1ccc(NC(=O)CN2C(=O)C(C)SC(C)C2=O)c(OC)c1 (centres undefined)	2.7	-9.4	-8.0	0.6	0.2
Cc1ccc(-n2ncc3c(SCc4cccnc4)ncnc32)c(C)c1	0.4	10.9	-3.9	0.8	0.7
O=C(CSc1nnc2scc(-c3ccccc3)n12)NCc1ccc2c(c1)OCO2	9.6*	-11.3	14.6	-6.5	-3.8
CCn1c(CSc2nc3ccccc3s2)nc2ccccc21	0.4	63.5*	14.0	/	/
Cc1ccc(OCC(=O)Nc2ccccc2N2CCCC2)c(C)c1	-1.1	65.5*	2.3	-1.9	-2.0
SMILES	RAM network inh	WT yeast gro inh	Lmaj promast	ABCG2 inh	ABCB1 block
CCc1ccc(Nc2nnc(SCC(=O)NCCN3C(=O)CSC3=O)s2)cc1	2.9	1.7	23.7	5.4	0.2
CCC(=O)Nc1ccccc1C(=O)OC(c1ccccc1)c1ccccc1	4.0	42.0	8.3	9.2	2.1
COc1cccc(N(CC(=O)N/N=C(\C)c2cccs2)S(C)(=O)=O)c1	4.5	-6.7	49.2	20.3	1.2
O=C(N/N=C/c1ccco1)c1ccncc1	0.1	9.4	-0.7	1.2	0.1
COc1ccc2[nH]c3c(=O)n4c(nc3c2c1)SCCC4	6.1	-1.5	20.6	29.7	2.1
Cc1cccc(Sc2nc(-c3ccccc3)ncc2C(=O)O)c1	3.0	-16.2	-6.7	2.0	-0.1
COc1ccc(C(=O)Nc2c3c(nn2-c2cccc(Cl)c2)CS(=O)C3)cc1 (centres undefined)	1.5	-11.8	97.6*	-0.3	-0.2
CC(NC(=O)C(=O)N/N=C/c1ccccc1)c1ccccc1 (centres undefined)	0.7	3.9	-5.0	5.4	0.4
CCOC(=O)c1ccc(NC(=O)CSc2nnc(CNC(=O)c3ccccc3F)o2)cc1	7.6	0.5	91.0*	4.3	0.5
CC(=O)Nc1ccc(NC(=O)c2ccc(NS(=O)(=O)c3cc(C(C)(C)C)cc(C)c3C)cc2)cc1	10.3*	6.7	51.9*	-21.5	-1.8
O=C(CN(c1ccccc1)S(=O)(=O)c1ccccc1[N+](=O)[O-])Nc1ccccc1C(=O)N1CCOCC1	2.8	7.3	-0.4	14.0	3.9
O=C(Nc1cccc(Cl)c1)N(Cc1nc2ccccc2c(=O)[nH]1)C1CCCC1	1.8	3.0	2.0	4.5	0.8
Cc1ccc(N(C(=O)c2csnn2)C(C(=O)NC(C)(C)C)c2cccnc2)cc1 (centres undefined)	1.7	7.0	-4.0	-0.2	0.1
Cc1ccccc1N(CC(=O)Nc1ccc(S(=O)(=O)N2CCOCC2)cc1)S(C)(=O)=O	-0.4	-1.1	8.6	0.6	-0.1
O=C1CCC(C(=O)N(Cc2cccs2)C2(C(=O)NC3CCCCC3)CCCCC2)N1 (centres undefined)	3.3	-10.1	-1.2	-1.2	0.1
OCCNc1nc(-c2ccccc2)nc2ccccc12	1.1	4.1	19.8	2.0	0.0
O=S(=O)(Cc1ccccc1)N1CCC(N2CCN(c3ccccc3)CC2)CC1	3.3	4.2	98.0*	1.7	0.2
COc1cc(CNCCc2ccc(S(N)(=O)=O)cc2)ccc1OCc1ccc(Cl)cc1	-0.5	12.9	100.5*	-1.9	-6.1
Cc1cccc(Cn2nc(C)cc2NC(=O)CCCn2ccc([N+](=O)[O-])n2)c1	1.3	-4.9	-2.4	16.0	1.2
Cc1ccc2[nH]c(=O)c3cc(C(=O)N(C)Cc4ccco4)sc3c2c1	0.9	15.8	55.8*	0.2	0.3
CN(C)S(=O)(=O)c1ccc(NC(=O)CN2CCCc3ccccc32)cc1	-0.4	-4.6	20.8	1.6	0.8
COc1cc(C(=O)NCC2CCCO2)cc(OC)c1OC (centres undefined)	0.5	16.7	-2.9	0.1	0.2
Cc1ccc(NC(=S)N(CCCN2CCCC2)Cc2cccn2Cc2ccc(Cl)cc2)cc1Cl	3.9	77.4*	100.2*	6.9	4.5
O=C1CCC/C(=N\NC(=O)c2ccc(CSc3cccc4cccnc34)cc2)C1	0.0	-13.2	-4.0	4.1	0.4
Cc1ccc(C)c(/C=C/C(=O)c2ccccc(=O)c2O)c1	1.3	8.7	99.4*	-3.8	-0.3
O=C(c1ccc(-n2c(SCc3cccc(F)c3)nc3ccccc3c2=O)cc1)N1CCOCC1	2.0	9.0	2.9	15.0	10.5
CCN(CC)c1ccc(/C=N/N2CCN(Cc3ccccc3)CC2)cc1	0.8	4.4	8.8	2.4	2.0
Cn1cc(/C=C2\SC(=O)NC2=S)c2ccccc21	10.1*	2.4	0.4	-12.1	-2.3
Cc1cc(NC(=O)CSCC(=O)N(c2cccc(Cl)c2)C(C(=O)NC2CCCCC2)c2ccc(O)c(O)c2)no1 (centres undefined)	1.4	-9.9	-3.8	1.0	0.7

From PubChem BioAssay
